Test results taken from ChEMBL document CHEMBL1156462, “Seco-pregnane steroids target the subgenomic RNA of alphavirus-like RNA viruses” (Proc Natl Acad Sci U S A, 2007).
Active and inactive are the calls of the source. The calls are words filed in the database; no cut-off is given here.

Legend:
Tobacco mosaic virus [1] = assay: Inhibition of TMV U1 replication in tobacco BY2 protoplast at 50 nM by local lesion assay using Chenopodium quinoa leaves; format: functional, organism-based
In short: (§1)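 TMV premixed with compound at a range of concentrations used to inoculate tobacco BY-2 protoplasts; virus multiplication then assayed by counting local lesions on the local lesion host Chenopodium quinoa.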

Tobacco mosaic virus [2] = assay: Inhibition of TMV U1 replication in tobacco BY2 protoplast by local lesion assay using Chenopodium quinoa leaves; format: functional, organism-based; in short: as §1
Tobacco mosaic virus [3] = assay: Reduction of coat protein level in TMV U1 infected tobacco BY2 protoplast by ELISA; format: functional, organism-based
In short: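 BY-2 protoplasts inoculated with TMV pretreated with a range of compound concentrations; coat protein measured by ELISA, three repeats per concentration, mean ± SD.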

Tobacco mosaic virus [4] = assay: Inhibition of coat protein sgRNA accumulation in TMV U1 infected Nicotiana tabacum cv K326 plant leaves at 50 nM by Northern blot; format: functional, organism-based
In short: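 N. tabacum cv. K326 leaves inoculated with TMV with or without 50 nM compound; inoculated and upper uninoculated leaves collected at 5 dpi. TRIzol total RNA probed with CP gene sequence by Northern blot, 28S rRNA as loading control.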

Sindbis virus [5] = assay: Antiviral activity against Sindbis virus XJ160 in BHK21 cells assessed as reduction of virus-induced cytopathic effect after 24 hrs; format: functional, organism-based; conditions: BHK-21
In short: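 SINV XJ-160 (2 × 10⁵ pfu/ml, thrice plaque-purified) treated with compound for 15 min, adsorbed 1 h to BHK-21 cells at MOI 0.01 in quadruplicate; washed, fresh DMEM with 5% FBS added, cells kept at 37°C, 5% CO₂. Cytopathic morphology scored by light microscopy at 24 hpi.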

[6] = Growth inhibition of hamster BHK21 cells at 100 nM after 48 hrs; format: cell-based, Mesocricetus auratus; conditions: bhk-21, 48 h, 0.1 µM
In short: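 BHK-21 cells mock-infected and incubated with 100 nM compound for 48 h; cell morphology and growth examined by light microscopy.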

Sindbis virus [7] = assay: Decrease in 26S sgRNA level in Sindbis virus XJ160 infected BHK21 cells after 3 hrs postinfection; format: functional, organism-based; conditions: BHK-21
In short: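 BHK-21 cells infected with SINV XJ-160 premixed with compound at MOI 10 in quadruplicate. Viral RNAs quantified at 3 hpi by Northern blot, with β-actin RNA as loading comparison.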

Sindbis virus [8] = assay: Decrease in 26S sgRNA level in Sindbis virus XJ160 infected BHK21 cells after 24 hrs postinfection; format: functional, organism-based; conditions: BHK-21
Sindbis virus [9] = assay: Reduction of mortality rate in Sindbis virus-infected newborn BALB/c mouse assessed as long term survivors at 5 mg/kg; format: functional
In short: (§2)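 Newborn BALB/c mice, 2–3 days old, ≈2 g, were inoculated intracerebrally with 20 μl medium holding 100 × LD50 SINV. Compound (20 μl, 5, 50 or 100 mg/kg BW) was mixed into the inoculum. There were 11 mice per group, counted at 3–7 days. Virus-alone and compound-alone controls were included.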

Sindbis virus [10] = assay: Reduction of Sindbis virus infection-induced mortality rate in newborn BALB/c mouse assessed as long term survivors at 50 mg/kg; format: functional; in short: as §2
Sindbis virus [11] = assay: Reduction of Sindbis virus infection-induced mortality rate in newborn BALB/c mouse assessed as long term survivors at 100 mg/kg; format: functional; in short: as §2
Sindbis virus [12] = assay: Reduction of Sindbis virus infection-induced mortality rate in newborn BALB/c mouse assessed as survivors at 100 mg/kg administered 4 hrs before infection after 7 days; format: functional
In short: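 Newborn BALB/c mice, 2–3 days old, ≈2 g, received 20 μl compound at 100 mg/kg BW 1 or 4 h before intracerebral inoculation with 20 μl containing 100 × LD50 SINV. There were 11 mice per group, with survivors counted at 3, 4, 5, 6 and 7 days.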

Sindbis virus [13] = assay: Reduction of Sindbis virus infection-induced mortality rate in newborn BALB/c mouse assessed as mouse survival at 100 mg/kg administered 1 hr before viral infection; format: functional, organism-based; set-up: dose 100 mg/kg
In short: (§3)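 Newborn BALB/c mice (2–3 days old, ≈2 g), 11 per group, given 20 μl compound at 100 mg/kg BW 1 or 4 h before intracerebral inoculation with 20 μl medium containing 100 × LD₅₀ SINV. Survivors counted at 3, 4, 5, 6 and 7 days after inoculation.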

Sindbis virus [14] = assay: Reduction of Sindbis virus infection-induced mortality rate in newborn BALB/c mouse assessed as mouse survival at 100 mg/kg administered 4 hrs before viral infection; format: functional, organism-based; set-up: dose 100 mg/kg; in short: as §3
Sindbis virus [15] = assay: Antiviral activity against Sindbis virus in BHK21 cells assessed as inhibition of virus-induced cytopathogenicity; format: functional, organism-based; conditions: BHK-21
[16] = system: Eastern equine encephalitis virus; assay: Antiviral activity against Eastern equine encephalitis virus in BHK21 cells assessed as inhibition of virus-induced cytopathogenicity; format: functional, organism-based; conditions: BHK-21
Getah virus = assay: Antiviral activity against Getah virus in BHK21 cells assessed as inhibition of virus-induced cytopathogenicity; format: functional, organism-based; conditions: BHK-21
In short: (§4)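 Cells seeded at 2 × 10⁵ per well 24 h before use (BHK-21 for GETV, H9 for HIV, CIK for Reovirus, 983A for adenovirus, Veto for measles virus). Infected at a dose giving 100% cytopathic effect at 3 dpi; virus premixed with compound at final 100, 50, 10, 3, 2, 1.5, 1, 0 nM. Infected and uninfected untreated controls on each plate.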

Hepatitis C virus = assay: Antiviral activity against HCV in human H9 cells assessed as inhibition of virus-induced cytopathogenicity; format: functional, organism-based, Hepacivirus hominis
Measles morbillivirus = assay: Antiviral activity against measles virus in Veto cells assessed as inhibition of virus-induced cytopathogenicity; format: functional, organism-based; in short: as §4
Influenza A virus = assay: Antiviral activity against influenza A virus in Madin-Darby kidney cells assessed as inhibition of virus-induced cytopathogenicity; format: functional, organism-based
In short: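 Influenza A virus was tested on Madin–Darby canine kidney cells seeded at 2 × 10⁵ per well 24 h before use. Infection used the dose causing 100% CPE at 3 dpi. Compound was premixed with virus at final 100–0 nM (8 levels). Uninfected and virus-only controls were included per plate. Read-out was 50% inhibition of cytopathogenicity.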

unidentified adenovirus = assay: Antiviral activity against adenovirus in 983A cells assessed as inhibition of virus-induced cytopathogenicity; format: functional, organism-based; in short: as §4
[17] = system: Human immunodeficiency virus; assay: Antiviral activity against HIV in human H9 cells assessed as inhibition of virus-induced cytopathogenicity; format: functional, organism-based; conditions: Human immunodeficiency virus 1, H9; in short: as §4
Tobacco mosaic virus [18] = assay: Inhibition of TMV U1 multiplication in tobacco BY2 protoplast at 40 nM assessed as inhibition of local lesions on Chenopodium quinoa leaves by local lesion assay after 3 days postinfection; format: functional; conditions: U1, 72 h; in short: as §1
Tobacco mosaic virus [19] = assay: Inhibition of TMV U1 multiplication in tobacco BY2 protoplast at 50 nM assessed as inhibition of local lesions on Chenopodium quinoa leaves by local lesion assay after 3 days postinfection; format: functional; conditions: U1, 72 h; in short: as §1
Tobacco mosaic virus [20] = assay: Inhibition of TMV U1 multiplication in tobacco BY2 protoplast at 10 nM assessed as local lesion size on Chenopodium quinoa leaves by local lesion assay; format: functional
Tobacco mosaic virus [21] = assay: Inhibition of TMV U1 multiplication in tobacco BY2 protoplast at 20 nM assessed as local lesion size on Chenopodium quinoa leaves by local lesion assay; format: functional
Tobacco mosaic virus [22] = assay: Inhibition of TMV U1 multiplication in tobacco BY2 protoplast at 40 nM assessed as local lesion size on Chenopodium quinoa leaves by local lesion assay; format: functional
Tobacco mosaic virus [23] = assay: Inhibition of TMV U1 multiplication in tobacco BY2 protoplast at 50 nM assessed as local lesion size on Chenopodium quinoa leaves by local lesion assay; format: functional

With `CO[C@@H]1C[C@H](O[C@H]2CC[C@@]3(C)C(=CC[C@H]4C(=O)OC5CO[C@]6(C)OC=C(CC[C@@H]43)[C@H]56)C2)O[C@H](C)[C@H]1O[C@H]1C[C@H](O)[C@H](O[C@@H]2C[C@@H](OC)[C@H](O[C@@H]3O[C@H](CO)[C@@H](O[C@@H]4O[C@H](CO)[C@@H](O)[C@H](O)[C@H]4O)[C@H](O)[C@H]3O)[C@@H](C)O2)[C@@H](C)O1` (stereo partly drawn) [PANICULATUMOSIDE C] the Activity (Tobacco mosaic virus [1]) was “Active”, the IC50 (Tobacco mosaic virus [2]) was 25 nM and the Activity (Tobacco mosaic virus [3]) was “Dose-dependent effect”. The Activity (Tobacco mosaic virus [4]) was “Active”, the Activity (Sindbis virus [5]) was “Dose-dependent effect” and the Activity [6] was “Non-toxic”. The Activity (Sindbis virus [7]) was “Dose-dependent effect”, the Activity (Sindbis virus [8]) was “Active” and the Activity (Sindbis virus [9]) was 18%. For the same compound, the Activity (Sindbis virus [10]) was 54%, the Activity (Sindbis virus [11]) was 100% and the Activity (Sindbis virus [12]) was 30%. The Activity (Sindbis virus [13]) was “Toxic”, the Activity (Sindbis virus [14]) was “Toxic” and the EC50 (Sindbis virus [15]) was 1.5 nM. For the same compound, the EC50 [16] was 2 nM, the EC50 (Getah virus) was 1 nM and the EC50 (Hepatitis C virus) was > 25000 nM. For the same compound, the EC50 (Measles morbillivirus) was > 25000 nM, the EC50 (Influenza A virus) was > 20000 nM and the EC50 (unidentified adenovirus) was > 25000 nM. For the same compound, the EC50 [17] was > 25000 nM, the inhibition at 0.04 µM (Tobacco mosaic virus [18]) was 93% and the inhibition at 0.05 µM (Tobacco mosaic virus [19]) was 100%. The Activity (Tobacco mosaic virus [20]) was 2.4 mm, the Activity (Tobacco mosaic virus [21]) was 1.6 mm and the Activity (Tobacco mosaic virus [22]) was 1 mm. It also gave an Activity (Tobacco mosaic virus [23]) of 0 mm.
